# Measurements pooled from the literature.
# Protocols differ between the studies behind these lines.
# FGFR2: Fibroblast growth factor receptor 2 (FGFR2, Homo sapiens, UniProt P21802)
# FGFR2 N549H: Fibroblast growth factor receptor 2 (FGFR2, Homo sapiens, UniProt P21802, N549H)
SMILES,target,test,setting,endpoint,value
COc1cc2c(N3CCN(C(=O)Nc4ccc(OC(C)C)cc4)CC3)ncnc2cc1OCCCN1CCCCC1,FGFR2,cell-free assay,0.5 µM,remaining signal,99.8%
CCN(CC)CCNC(=O)c1c(C)[nH]c(/C=C2\C(=O)Nc3ccc(F)cc32)c1C,FGFR2,"enzyme activity, inhibitor",0.3 µM,inhibition,36%
CN(C)CC#Cc1ccc(OCCCc2sc(N3CCc4cccc(C(=O)Nc5nc6ccccc6s5)c4C3)nc2C(=O)O)c(F)c1,FGFR2,"cell-free assay, competition with immobilised ligand",1 µM,remaining binding,98%
O=C1Nc2ccc(Cl)cc2C1=Cc1cc(Cl)c(O)c(Cl)c1,FGFR2,cell-free assay,0.5 µM,remaining signal,92%
CNCc1ccccc1-c1csc([C@H](C)Nc2nc(C)nc3cc(OC)c(OC)cc23)c1,FGFR2,"cell-free assay, competition with immobilised ligand",1 µM,remaining binding,94%
CS(=O)(=O)CCNCc1ccc(-c2ccc3ncnc(Nc4ccc(OCc5cccc(F)c5)c(Cl)c4)c3c2)o1,FGFR2,cell-free assay,0.5 µM,remaining signal,96.4%
Cc1ccc(C(=O)NCc2ccsc2)cc1C#Cc1cn(C(C)C)c2ncnc(N)c12,FGFR2,"enzyme activity, inhibitor",1 µM,activity vs control,55%
N#CCCc1ccc2c(c1)-c1[nH]c3ccc([N+](=O)[O-])cc3c1CC(=O)N2,FGFR2,cell-free assay,0.5 µM,remaining signal,93.2%
CNc1cccc2cc(C(=O)Nc3ccc(C(=O)O)cc3)c(=O)[nH]c12,FGFR2,"enzyme activity, inhibitor",10 µM,inhibition,-1%
Cc1sc(C(=O)NC2COC2)cc1-n1cc(NC(=O)Nc2c(F)cccc2Cl)cn1,FGFR2,"enzyme activity, inhibitor",10 µM,remaining activity,105%
CN(C)C1CCN(CC#Cc2nn(C3CCCC3)c3nc(NCc4ccccc4)ncc23)C1 (centres unmarked),FGFR2,"enzyme activity, inhibitor, FRET",0.1 µM,inhibition,0%
Cc1noc([C@H]2C[C@@H](c3ccc(C(F)(F)F)cc3)CN(C(=O)N3CCS(=O)(=O)C3)C2)n1,FGFR2,"cell-free assay, competition with immobilised ligand",1 µM,remaining binding,85%
CNC(=O)c1cc(Oc2ccc(NC(=O)Nc3ccc(Cl)c(C(F)(F)F)c3)cc2)ccn1,FGFR2,"enzyme activity, inhibitor",0.3 µM,inhibition,66%
Cc1cc(NC(=O)c2cccc3cc(-c4cccc5[nH]nc(N)c45)ccc23)ccc1F,FGFR2 N549H,"enzyme activity, inhibitor",0.1 µM,activity vs control,33%
Cc1ccc(Nc2nccc(N(C)c3ccc4c(C)n(C)nc4c3)n2)cc1S(N)(=O)=O,FGFR2,"enzyme activity, inhibitor",10 µM,inhibition,99%
C[C@@]1(Cc2ccc(C#N)cc2)C(=O)N(c2cc(Cl)cc(Cl)c2)c2ncc(C(=O)NC3(c4nc(C5CCC5)no4)CC3)n21,FGFR2,"cell-free assay, competition with immobilised ligand",1 µM,remaining binding,100%
Cc1cnc(NC2CCOCC2)nc1-n1cnc(C(=O)NC(CN)c2cc(F)cc(Cl)c2)c1 (centres unmarked),FGFR2,"enzyme activity, inhibitor, radiometric",1 µM,remaining activity,100%
O=c1nc(-c2ccccn2)sc2ccccc12,FGFR2,"cell-free assay, competition with immobilised ligand",1 µM,remaining binding,100%
CC/C(=N\NC(=O)NCc1cccc(O)c1)c1ccc(O)c(C)c1O,"Fibroblast growth factor receptor 2 (FGFR2, Homo sapiens, UniProt P21802, V564I)","enzyme activity, inhibitor",0.1 µM,inhibition,-2.7%
CC(C)(C)c1nc(-c2cccc(NS(=O)(=O)c3c(F)cccc3F)c2F)c(-c2ccnc(N)n2)s1,FGFR2,"enzyme activity, inhibitor, radiometric",1 µM,remaining activity,92%
Nc1ncnc2occ(-c3ccc(NC(=O)Nc4cc(C(F)(F)F)ccc4F)cc3)c12,FGFR2,cell-free assay,20 µM,remaining signal,0%
CN(c1ccnc(CNc2nc(Nc3ccc4c(c3)CC(=O)N4)ncc2C(F)(F)F)n1)S(C)(=O)=O,FGFR2,"cell-free assay, competition with immobilised ligand",1 µM,remaining binding,59%
Cc1ccc(NC(=O)c2ccc(CN3CCN(C)CC3)cc2)cc1Nc1nc(-c2cccnc2)cs1,FGFR2,cell-free assay,0.5 µM,remaining signal,100%
Cc1ccc(NC(=O)c2ccc(C)c(C(F)(F)F)c2)cc1C#Cc1nn(C2CCC(O)CC2)c2ncnc(N)c12 (centres unmarked),FGFR2 N549H,cell-free assay,10 µM,remaining signal,-1%
O=C(NCCCC1CCCCC1)c1ccc(CNC(=O)c2cnn(-c3ccccc3)c2C(F)(F)F)cc1,FGFR2,"cell-free assay, competition with immobilised ligand",0.1 µM,remaining binding,100%
CCCOc1ccc(OC)c(F)c1C(=O)c1ccc(C(=O)N[C@@H]2CNC[C@H]2NC(=O)c2ccc3[nH]ncc3c2)cc1,FGFR2,"enzyme activity, inhibitor",10 µM,remaining activity,70%
